Results published in ChEMBL document CHEMBL1667766, “Synthesis of elastin based peptides conjugated to benzisoxazole as a new class of potent antimicrobials--A novel approach to enhance biocompatibility” (2011).
Where a SMILES comes first, the peptide text is derived from it. The star is where a group is joined. X1 = Fc1ccc2c(C3CCN(*)CC3)noc2c1

Experiments:
Assay type in all cases: functional
Klebsiella pneumoniae [1] = assay: Antimicrobial activity against Klebsiella pneumoniae after 72 hrs by microdilution method
Escherichia coli [2] = assay: Antimicrobial activity against Escherichia coli after 72 hrs by microdilution method
Aspergillus flavus [3] = assay: Antifungal activity against Aspergillus flavus after 24 hrs by agar well diffusion method
Method in brief: (§1)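 Fungi subcultured in 25 mL nutrient broth for one day to give inoculum, then spread on solidified Sabouraud agar. Wells punched with a 6 mm cork borer and filled with 0.1 mL test solution in DMSO, prepared from a 1 mg/mL stock. Bavistin as reference, DMSO as negative control. Read-out is inhibition zone diameter (mm).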

Staphylococcus [4] = assay: Antimicrobial activity against coagulase positive Staphylococcus after 24 hrs by agar well diffusion method
Method in brief: (§2)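 Bacteria grown in nutrient broth at 37 °C for 24 h, subcultured in 25 mL broth at room temperature, then spread on nutrient agar. Wells (6 mm cork borer) filled with 0.1 mL test solution in DMSO, prepared from a 1 mg/mL stock. Amoxicillin as reference, DMSO as negative control. Plates kept 24 h at 37 °C; inhibition zone measured in mm.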

Xanthomonas oryzae [5] = assay: Antimicrobial activity against Xanthomonas oryzae after 24 hrs by agar well diffusion method
Fusarium oxysporum [6] = assay: Antifungal activity against Fusarium oxysporum after 24 hrs by agar well diffusion method; method in brief: as §1
Klebsiella pneumoniae [7] = assay: Antimicrobial activity against Klebsiella pneumoniae after 24 hrs by agar well diffusion method; method in brief: as §2
Fusarium oxysporum [8] = assay: Antifungal activity against Fusarium oxysporum after 72 hrs by microdilution method
Aspergillus flavus [9] = assay: Antifungal activity against Aspergillus flavus after 72 hrs by microdilution method
Staphylococcus [10] = assay: Antimicrobial activity against coagulase positive Staphylococcus after 72 hrs by microdilution method
Xanthomonas oryzae [11] = assay: Antimicrobial activity against Xanthomonas oryzae after 72 hrs by microdilution method
Aspergillus niger [12] = assay: Antifungal activity against Aspergillus niger after 24 hrs by agar well diffusion method; method in brief: as §1
Escherichia coli [13] = assay: Antimicrobial activity against Escherichia coli after 24 hrs by agar well diffusion method; method in brief: as §2
Aspergillus niger [14] = assay: Antifungal activity against Aspergillus niger after 72 hrs by microdilution method

Q: How did the MIC (Klebsiella pneumoniae [1]) turn out when NCC(=O)N[C@@H](Cc1ccccc1)C(=O)NCC(=O)N[C@@H](Cc1ccccc1)C(=O)N1CCC[C@H]1C(=O)N1CCC(c2noc3cc(F)ccc23)CC1.O=C(O)C(F)(F)F (H-GFGFP-X1) was run?
A: 6 µg/mL

Q: What about the MIC (Escherichia coli [2]) of the same compound?
A: 8 µg/mL

Q: What about the “inhibition zone (IZ)” value (Aspergillus flavus [3]) of the same compound?
A: 21 mm

Q: What about the “inhibition zone (IZ)” value (Staphylococcus [4]) of the same compound?
A: 18 mm

Q: And the “inhibition zone (IZ)” value (Xanthomonas oryzae [5])?
A: 20 mm

Q: What about the “inhibition zone (IZ)” value (Fusarium oxysporum [6]) of the same compound?
A: 23 mm

Q: What about the “inhibition zone (IZ)” value (Klebsiella pneumoniae [7]) of the same compound?
A: 18 mm

Q: And the MIC (Fusarium oxysporum [8])?
A: 8 µg/mL

Q: And the MIC (Aspergillus flavus [9])?
A: 8 µg/mL

Q: What about the MIC (Staphylococcus [10]) of the same compound?
A: 8 µg/mL

Q: And the MIC (Xanthomonas oryzae [11])?
A: 9 µg/mL

Q: And the “inhibition zone (IZ)” value (Aspergillus niger [12])?
A: 29 mm

Q: And the “inhibition zone (IZ)” value (Escherichia coli [13])?
A: 25 mm

Q: And the MIC (Aspergillus niger [14])?
A: 6 µg/mL

Q: How did the MIC (Klebsiella pneumoniae [1]) turn out when C[C@H](NC(=O)CNC(=O)CN)C(=O)N1CCC[C@H]1C(=O)N1CCC(c2noc3cc(F)ccc23)CC1.O=C(O)C(F)(F)F (H-GGAP-X1) was run?
A: 14 µg/mL

Q: What about the MIC (Escherichia coli [2]) of the same compound?
A: 17 µg/mL

Q: What about the “inhibition zone (IZ)” value (Aspergillus flavus [3]) of the same compound?
A: 13 mm

Q: And the “inhibition zone (IZ)” value (Staphylococcus [4])?
A: 11 mm

Q: And the “inhibition zone (IZ)” value (Xanthomonas oryzae [5])?
A: 13 mm

Q: And the “inhibition zone (IZ)” value (Fusarium oxysporum [6])?
A: 16 mm

Q: And the “inhibition zone (IZ)” value (Klebsiella pneumoniae [7])?
A: 12 mm

Q: And the MIC (Fusarium oxysporum [8])?
A: 19 µg/mL

Q: What about the MIC (Aspergillus flavus [9]) of the same compound?
A: 18 µg/mL

Q: And the MIC (Staphylococcus [10])?
A: 16 µg/mL

Q: And the MIC (Xanthomonas oryzae [11])?
A: 13 µg/mL

Q: And the “inhibition zone (IZ)” value (Aspergillus niger [12])?
A: 19 mm

Q: What about the “inhibition zone (IZ)” value (Escherichia coli [13]) of the same compound?
A: 18 mm

Q: What about the MIC (Aspergillus niger [14]) of the same compound?
A: 15 µg/mL

Q: Which results are given for NCC(=O)NCC(=O)N[C@@H](Cc1ccccc1)C(=O)N1CCC[C@H]1C(=O)N1CCC(c2noc3cc(F)ccc23)CC1.O=C(O)C(F)(F)F (H-GGFP-X1)?
A: MIC (Klebsiella pneumoniae [1]): 11 µg/mL; MIC (Escherichia coli [2]): 14 µg/mL; inhibition zone (IZ) (Aspergillus flavus [3]): 16 mm; inhibition zone (IZ) (Staphylococcus [4]): 14 mm; inhibition zone (IZ) (Xanthomonas oryzae [5]): 16 mm; inhibition zone (IZ) (Fusarium oxysporum [6]): 20 mm; inhibition zone (IZ) (Klebsiella pneumoniae [7]): 15 mm; MIC (Fusarium oxysporum [8]): 16 µg/mL; MIC (Aspergillus flavus [9]): 15 µg/mL; MIC (Staphylococcus [10]): 13 µg/mL; MIC (Xanthomonas oryzae [11]): 11 µg/mL; inhibition zone (IZ) (Aspergillus niger [12]): 25 mm; inhibition zone (IZ) (Escherichia coli [13]): 22 mm; MIC (Aspergillus niger [14]): 11 µg/mL

Q: With CC(C)[C@H](NC(=O)CN)C(=O)NCC(=O)N[C@H](C(=O)N1CCC[C@H]1C(=O)N1CCC(c2noc3cc(F)ccc23)CC1)C(C)C.O=C(O)C(F)(F)F (H-GVGVP-X1) as the compound, how does the MIC (Klebsiella pneumoniae [1]) read?
A: 8 µg/mL

Q: And the MIC (Escherichia coli [2])?
A: 11 µg/mL

Q: What about the “inhibition zone (IZ)” value (Aspergillus flavus [3]) of the same compound?
A: 17 mm

Q: What about the “inhibition zone (IZ)” value (Staphylococcus [4]) of the same compound?
A: 15 mm

Q: What about the “inhibition zone (IZ)” value (Xanthomonas oryzae [5]) of the same compound?
A: 17 mm

Q: And the “inhibition zone (IZ)” value (Fusarium oxysporum [6])?
A: 21 mm

Q: What about the “inhibition zone (IZ)” value (Klebsiella pneumoniae [7]) of the same compound?
A: 17 mm

Q: And the MIC (Fusarium oxysporum [8])?
A: 10 µg/mL

Q: And the MIC (Aspergillus flavus [9])?
A: 9 µg/mL

Q: What about the MIC (Staphylococcus [10]) of the same compound?
A: 10 µg/mL

Q: And the MIC (Xanthomonas oryzae [11])?
A: 10 µg/mL

Q: What about the “inhibition zone (IZ)” value (Aspergillus niger [12]) of the same compound?
A: 27 mm

Q: What about the “inhibition zone (IZ)” value (Escherichia coli [13]) of the same compound?
A: 23 mm

Q: And the MIC (Aspergillus niger [14])?
A: 8 µg/mL
